Laboratory results taken from ChEMBL document CHEMBL1142660, “Optimization and validation of a docking-scoring protocol; application to virtual screening for COX-2 inhibitors” (J Med Chem, 2005).

Tests used:
[1] = molecular target: Prostaglandin G/H synthase 1 (Homo sapiens) (UniProt P23219); assay: Inhibition of COX-1 in human immunoassay; parameters: concentration or dose not given beside the values
[2] = molecular target: T1, Prostaglandin G/H synthase 2 (Homo sapiens) (UniProt P35354); assay: Inhibition of COX-2 in human immunoassay; parameters: concentration or dose not given beside the values
T1 sequence (whole entry): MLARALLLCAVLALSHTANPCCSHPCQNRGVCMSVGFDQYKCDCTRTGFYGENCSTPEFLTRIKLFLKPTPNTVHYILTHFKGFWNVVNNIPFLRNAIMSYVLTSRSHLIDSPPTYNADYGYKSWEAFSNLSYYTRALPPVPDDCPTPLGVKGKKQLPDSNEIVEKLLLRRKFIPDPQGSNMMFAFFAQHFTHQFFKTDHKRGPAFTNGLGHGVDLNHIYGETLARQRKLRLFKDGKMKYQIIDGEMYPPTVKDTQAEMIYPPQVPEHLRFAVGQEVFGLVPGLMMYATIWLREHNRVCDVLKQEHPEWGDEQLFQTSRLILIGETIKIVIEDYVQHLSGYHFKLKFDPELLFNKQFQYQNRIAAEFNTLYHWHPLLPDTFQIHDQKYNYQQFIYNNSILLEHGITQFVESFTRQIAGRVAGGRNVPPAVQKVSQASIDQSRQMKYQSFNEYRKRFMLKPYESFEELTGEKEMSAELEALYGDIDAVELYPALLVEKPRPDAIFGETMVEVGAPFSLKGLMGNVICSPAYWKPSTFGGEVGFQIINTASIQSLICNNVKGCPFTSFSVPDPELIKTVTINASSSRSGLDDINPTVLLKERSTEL
Outline: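 Human COX-2 enzyme immunoassay kit, run per the manufacturer's instructions. Each compound was tested at a single concentration of 1 µM, and the read-out was percent inhibition of enzyme activity.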

Prostaglandin G/H synthase 1 (Homo sapiens), sequence (P23219 whole entry): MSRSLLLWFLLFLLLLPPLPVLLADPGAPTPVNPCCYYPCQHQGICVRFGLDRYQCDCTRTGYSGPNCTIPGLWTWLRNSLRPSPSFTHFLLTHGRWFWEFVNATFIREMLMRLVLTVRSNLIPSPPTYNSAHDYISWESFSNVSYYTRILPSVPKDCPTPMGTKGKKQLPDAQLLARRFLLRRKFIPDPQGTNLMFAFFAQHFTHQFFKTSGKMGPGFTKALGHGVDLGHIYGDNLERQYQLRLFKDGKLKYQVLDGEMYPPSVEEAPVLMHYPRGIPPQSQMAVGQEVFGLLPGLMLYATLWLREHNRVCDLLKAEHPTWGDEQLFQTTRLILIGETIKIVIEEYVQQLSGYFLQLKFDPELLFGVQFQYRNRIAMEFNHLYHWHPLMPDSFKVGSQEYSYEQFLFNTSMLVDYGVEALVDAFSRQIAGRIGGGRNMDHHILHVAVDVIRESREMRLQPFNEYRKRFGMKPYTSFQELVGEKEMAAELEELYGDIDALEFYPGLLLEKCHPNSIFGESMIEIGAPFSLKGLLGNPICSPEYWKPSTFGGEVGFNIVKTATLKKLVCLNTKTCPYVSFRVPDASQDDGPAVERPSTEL

| Enzyme inhibition [1] | Enzyme inhibition [2] | SMILES |
| --- | --- | --- |
| 14% | 27% | NS(=O)(=O)c1ccc(NC2=CC(=O)C(=O)c3ccccc32)cc1 |
| 23% | 48% | Cc1onc(-c2ccccc2)c1C(=O)Nc1ccc(S(N)(=O)=O)cc1 |
| 38% | 39% | C/C(=N\Nc1ccc(S(N)(=O)=O)cc1)c1ccccn1 |
| 61% | 29% | NS(=O)(=O)c1ccc(Nc2nc(-c3ccccc3)cs2)cc1 |
| 8% | 22% | NS(=O)(=O)c1ccc(NC(=S)NC(=O)c2ccc(Cl)cc2Cl)cc1 |
| 11% | 42% | NS(=O)(=O)c1ccc(N/C=C/C(=O)c2ccncc2)cc1 |
| 23% | 30% | NS(=O)(=O)c1ccc(CCNS(=O)(=O)c2ccc(Cl)cc2Cl)cc1 |
| 61% | 22% | NS(=O)(=O)c1ccc(CCNS(=O)(=O)c2ccccc2[N+](=O)[O-])cc1 |
| 14% | 60% | CS(=O)(=O)c1cc(Nc2ccc(Br)cc2)ncn1 |
| 46% | 10% | NS(=O)(=O)c1ccc(CCNC(=O)c2ccccc2Br)cc1 |
| 11% | 54% | NS(=O)(=O)c1ccc(NCc2cnc3ccccc3n2)cc1 |
| 23% | 57% | NS(=O)(=O)c1ccc(Cl)c(C(=O)Nc2cccc([N+](=O)[O-])c2)c1 |
